Key:
A549 [1] = assay: Cytotoxicity against human A549/ATCC cells assessed as cell growth at 10 uM after 48 hrs by SRB assay; assay type: functional; conditions: A549, 48 h, read-out: Activity
In short: (§1)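 NCI primary single-dose screen at 10^-5 M against the ~60 human tumour cell line panel. Cells grown in RPMI-1640 with 5% fetal calf serum and 2 mM L-glutamine and pre-incubated 24 h before compound addition. Compound added from DMSO solution with 48 h exposure. Growth read by sulforhodamine B protein staining.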

ACHN = assay: Cytotoxicity against human ACHN cells assessed as cell growth at 10 uM after 48 hrs by SRB assay; assay type: functional; conditions: read-out: Activity; in short: as §1
RPMI-8226 = assay: Cytotoxicity against human RPMI8226 cells assessed as cell growth at 10 uM after 48 hrs by SRB assay; assay type: functional; conditions: RPMI-8226, 48 h, read-out: Activity
In short: (§2)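 NCI primary single-dose screen at 10^-5 M against the full panel of about 60 human tumor cell lines. Cells were in RPMI-1640 with 5% fetal calf serum and 2 mM L-glutamine and preincubated 24 h. Compound was given in DMSO with 48 h exposure. Growth was estimated by sulforhodamine B protein assay.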

CCRF-CEM = assay: Cytotoxicity against human CCRF-CEM cells after 48 hrs by SRB assay; assay type: functional
In short: (§3)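 NCI ~60-line panel in RPMI-1640 with 5% fetal calf serum and 2 mM L-glutamine, pre-incubated 24 h. Compound in DMSO tested at five 10-fold concentrations (10^-4 to 10^-8 M) with 48 h continuous exposure. Growth measured by sulforhodamine B protein assay. GI50 (50% net growth inhibition), TGI (total inhibition) and LC50 (50% net cell death) derived from dose-response.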

A549 [2] = assay: Cytotoxicity against human A549/ATCC cells after 48 hrs by SRB assay; assay type: functional; conditions: A549, 48 h; in short: as §3
[3] = Toxicity in ip dosed athymic nude mouse assessed as body weight loss after 2 weeks; assay type: organism-based; conditions: in vivo
In short: (§4)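 Maximum tolerated dose determination in athymic nude mice. Single ip injection of 400, 200 or 100 mg/kg, one mouse per dose. Compound solubilized in DMSO. Feed and water ad libitum. Mice observed 2 weeks for body weight loss, lethality and other toxicity signs; sacrificed if weight loss exceeds 20%.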

OVCAR-3 = assay: Cytotoxicity against human OVCAR3 cells after 48 hrs by SRB assay; assay type: functional; conditions: OVCAR-3, 48 h
In short: (§5)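 NCI five-dose screen on the ~60-line human tumor panel. Cells grown in RPMI-1640 with 5% fetal calf serum and 2 mM L-glutamine, seeded at line-dependent density and preincubated 24 h. Compound added from DMSO at 10-fold dilutions from 10^-4 to 10^-8 M, continuous exposure 48 h. Growth read by sulforhodamine B protein stain. GI50, TGI and LC50 derived per line.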

T47D = assay: Cytotoxicity against human T47D cells assessed as cell growth at 10 uM after 48 hrs by SRB assay; assay type: functional; conditions: read-out: Activity
In short: (§6)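 NCI primary one-dose screen at 10^-5 M against the full panel of about 60 human tumour cell lines, run to the NCI Drug Evaluation Branch protocol.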

SN12C = assay: Cytotoxicity against human SN12C cells assessed as cell growth at 10 uM after 48 hrs by SRB assay; assay type: functional; conditions: read-out: Activity; in short: as §6
HCC 2998 = assay: Cytotoxicity against human HCC2998 cells after 48 hrs by SRB assay; assay type: functional; conditions: HCC 2998, 48 h; in short: as §3
MDA-MB-468 = assay: Cytotoxicity against human MDA-MB-468 cells assessed as cell growth at 10 uM after 48 hrs by SRB assay; assay type: functional; conditions: MDA-MB-468, 48 h, read-out: Activity; in short: as §2
LOX IMVI = assay: Cytotoxicity against human LOXIMVI cells after 48 hrs by SRB assay; assay type: functional; in short: as §5
M14 = assay: Cytotoxicity against human M14 cells assessed as cell growth at 10 uM after 48 hrs by SRB assay; assay type: functional; conditions: M14, 48 h, read-out: Activity; in short: as §2
DU-145 = assay: Cytotoxicity against human DU145 cells assessed as cell growth at 10 uM after 48 hrs by SRB assay; assay type: functional; conditions: DU-145, 48 h, read-out: Activity; in short: as §1
[4] = Toxicity in ip dosed athymic nude mouse assessed as lethality after 2 weeks; assay type: organism-based; conditions: in vivo; in short: as §4
NCI-H23 = assay: Cytotoxicity against human NCI-H23 cells assessed as cell growth at 10 uM after 48 hrs by SRB assay; assay type: functional; conditions: NCI-H23, 48 h, read-out: Activity; in short: as §2
Malme-3M [5] = assay: Cytotoxicity against human MALME-3M cells after 48 hrs by SRB assay; assay type: functional; in short: as §5
U-251 = assay: Cytotoxicity against human U251 cells assessed as cell growth at 10 uM after 48 hrs by SRB assay; assay type: functional; conditions: U-251, 48 h, read-out: Activity; in short: as §6
HCT-116 = assay: Cytotoxicity against human HCT116 cells after 48 hrs by SRB assay; assay type: functional; conditions: HCT-116, 48 h; in short: as §3
NCI-H322M = assay: Cytotoxicity against human NCI-H322M cells assessed as cell growth at 10 uM after 48 hrs by SRB assay; assay type: functional; conditions: read-out: Activity; in short: as §2
A498 = assay: Cytotoxicity against human A498 cells after 48 hrs by SRB assay; assay type: functional; conditions: A498, 48 h; in short: as §3
Malme-3M [6] = assay: Cytotoxicity against human MALME-3M cells assessed as cell growth at 10 uM after 48 hrs by SRB assay; assay type: functional; conditions: read-out: Activity; in short: as §2
SK-OV-3 [7] = assay: Cytotoxicity against human SKOV3 cells assessed as cell growth at 10 uM after 48 hrs by SRB assay; assay type: functional; conditions: SK-OV-3, 48 h, read-out: Activity; in short: as §6
RXF 393 = assay: Cytotoxicity against human RXF393 cells assessed as cell growth at 10 uM after 48 hrs by SRB assay; assay type: functional; conditions: RXF 393, 48 h, read-out: Activity; in short: as §2
SK-OV-3 [8] = assay: Cytotoxicity against human SKOV3 cells after 48 hrs by SRB assay; assay type: functional; conditions: SK-OV-3, 48 h
In short: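 NCI 60-cell-line five-dose screen. Cells were grown in 1640 medium with 5% fetal calf serum and 2 mM L-glutamine, with inoculum density set by cell line, and pre-incubated 24 h. Compound in DMSO was added at 10^-4 to 10^-8 M (10-fold steps) with 48 h continuous exposure. Growth was read by SRB protein assay, and GI50, TGI and LC50 were derived from dose-response.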

HOP-92 = assay: Cytotoxicity against human HOP92 cells after 48 hrs by SRB assay; assay type: functional; conditions: HOP-92, 48 h; in short: as §3

SMILES: CCc1ccc(-c2ccc(=O)n(-c3ccc(S(N)(=O)=O)cc3)n2)cc1
- growth at 10 µM (A549 [1]): 18%
- growth at 10 µM (ACHN): 60.3%
- growth at 10 µM (RPMI-8226): -29.9%
- LC50 (CCRF-CEM): > 100 µM
- GI50 (CCRF-CEM; read-out: GI50): 0.786 µM
- GI50 (CCRF-CEM; read-out: pGI50 (converted)): 0.794 µM
- TGI (CCRF-CEM; read-out: pTGI): > 100 µM
- LC50 (A549 [2]): > 100 µM
- GI50 (A549 [2]; read-out: GI50): 2.58 µM
- GI50 (A549 [2]; read-out: pGI50 (converted)): 2.57 µM
- TGI (A549 [2]; read-out: pTGI): > 100 µM
- MTD at 336 h [3]: 400 mg/kg
- LC50 (OVCAR-3): > 100 µM
- GI50 (OVCAR-3; read-out: GI50): 0.429 µM
- GI50 (OVCAR-3; read-out: pGI50 (converted)): 0.427 µM
- TGI (OVCAR-3; read-out: pTGI): > 100 µM
- growth at 10 µM (T47D): 33.4%
- growth at 10 µM (SN12C): 58.4%
- LC50 (HCC 2998): > 100 µM
- GI50 (HCC 2998; read-out: GI50): 2.62 µM
- GI50 (HCC 2998; read-out: pGI50 (converted)): 2.63 µM
- TGI (HCC 2998; read-out: pTGI): > 100 µM
- growth at 10 µM (MDA-MB-468): 7.89%
- LC50 (LOX IMVI): > 100 µM
- GI50 (LOX IMVI; read-out: GI50): 5.27 µM
- GI50 (LOX IMVI; read-out: pGI50 (converted)): 5.25 µM
- TGI (LOX IMVI; read-out: pTGI): > 100 µM
- growth at 10 µM (M14): 17.7%
- growth at 10 µM (DU-145): 59.6%
- MTD at 336 h [4]: 400 mg/kg
- growth at 10 µM (NCI-H23): 59.9%
- LC50 (Malme-3M [5]): 75.9 µM
- GI50 (Malme-3M [5]; read-out: GI50): 0.188 µM
- GI50 (Malme-3M [5]; read-out: pGI50 (converted)): 0.186 µM
- TGI (Malme-3M [5]; read-out: pTGI (converted)): 16.2 µM
- growth at 10 µM (U-251): 35%
- LC50 (concentration causing 50% net cell death) (HCT-116): > 100 µM
- GI50 (HCT-116; read-out: GI50): 0.535 µM
- GI50 (HCT-116; read-out: pGI50 (converted)): 0.537 µM
- TGI (HCT-116; read-out: pTGI (converted)): 19.1 µM
- growth at 10 µM (NCI-H322M): 115%
- LC50 (A498): > 100 µM
- GI50 (A498; read-out: GI50): 1.97 µM
- GI50 (A498; read-out: pGI50 (converted)): 1.95 µM
- TGI (A498; read-out: pTGI (converted)): 38 µM
- growth at 10 µM (Malme-3M [6]): 35.6%
- growth at 10 µM (SK-OV-3 [7]): 49.5%
- growth at 10 µM (RXF 393): -31.8%
- LC50 (SK-OV-3 [8]): > 100 µM
- GI50 (SK-OV-3 [8]; read-out: GI50): 4.02 µM
- GI50 (SK-OV-3 [8]; read-out: pGI50 (converted)): 3.98 µM
- TGI (SK-OV-3 [8]; read-out: pTGI): > 100 µM
- LC50 (HOP-92): > 100 µM
- GI50 (HOP-92; read-out: GI50): 17.3 µM
- GI50 (HOP-92; read-out: pGI50 (converted)): 17.4 µM
- TGI (HOP-92; read-out: pTGI (converted)): 75.9 µM
